SENP6 inh: inhibitors of human SENP6 protease; inhibition, % at 10 µM; 330,000 compounds, 1.8% hits; Recombinant SENP6 catalytic domain, aminoluciferin luminescence; Q9GZR1; AID 2599;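 active = inhibition above about 50% at the single tested dose, limit read from the data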;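 note: plate controls were DMSO wells with enzyme for no effect and DMSO wells lacking enzyme for full effect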
SENP8 block-1: blocks human SENP8 cleavage of Nedd8 substrate; Q96LD8; recombinant SENP8, Nedd8 substrate fluorescence; inhibition, % at 20 µM; 360,000 compounds, 0.64% hits; in the data active = inhibition mostly above about 40%, no sharp cut-off; inactive = mostly below about 27%
Target sequence (Q96LD8 whole entry, looked up): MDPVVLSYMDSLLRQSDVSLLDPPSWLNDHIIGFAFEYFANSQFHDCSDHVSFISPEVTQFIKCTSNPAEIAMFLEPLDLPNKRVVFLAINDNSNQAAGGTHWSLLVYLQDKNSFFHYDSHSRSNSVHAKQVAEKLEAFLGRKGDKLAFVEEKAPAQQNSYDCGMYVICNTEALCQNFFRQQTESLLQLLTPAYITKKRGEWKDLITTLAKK
SENP7 block: inhibitors of human SENP7 protease. inhibition, % at 5 µM. Q9BQF6. AID 434973. recombinant SENP7, Z-RLRGG-aminoluciferin luminescence, 40 min. 330,000 compounds, 1.5% hits;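 active = inhibition above about 50% at the single test dose, limit read from the data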;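 note: plate controls were DMSO with enzyme for no effect and no enzyme buffer wells for full effect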
Target sequence (Q9BQF6 706-1050 limits assumed): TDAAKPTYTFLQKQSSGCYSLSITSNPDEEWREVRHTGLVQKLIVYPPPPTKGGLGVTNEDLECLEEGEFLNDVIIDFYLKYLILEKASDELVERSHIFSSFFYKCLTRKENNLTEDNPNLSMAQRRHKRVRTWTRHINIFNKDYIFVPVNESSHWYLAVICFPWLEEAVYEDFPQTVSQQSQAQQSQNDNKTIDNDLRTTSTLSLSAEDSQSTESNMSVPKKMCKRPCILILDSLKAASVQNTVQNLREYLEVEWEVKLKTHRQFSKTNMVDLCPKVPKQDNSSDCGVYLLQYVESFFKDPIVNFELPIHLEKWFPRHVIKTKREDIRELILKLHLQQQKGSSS
SENP8 block-2: blocks the human protease SENP8; Q96LD8; purified SENP8, Z-RLRGG-aminoluciferin cleavage, luminescence; inhibition, % at 10 µM; 330,000 compounds, 1.2% hits; AID 2540; in the data active = inhibition above about 50%
SENP1 FRET inh: blocks the human SENP1 SUMO protease catalytic domain; AID 624204; 360,000 compounds, 0.21% hits; inhibition, % at 10 µM; recombinant SENP1 catalytic domain, CyPet-SUMO1-YPet FRET cleavage;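 active = inhibition at least 30% at 10 µM, raw YFP signal under a set limit, fluorescence ratio 0.5 to 1.5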;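 note: 0% = enzyme with DMSO and 100% = no enzyme wells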
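Assay system: hSENP1 catalytic domain, recombinant. Amount: SENP1 enzyme, 20 pM final. Schedule: 50 min reaction, RT, dark. Technique: FRET, CFP and YFP emission. Control set: no-enzyme wells low, DMSO-plus-enzyme wells high control.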
Platelet DG rel: modulates dense granule release in human platelets | human platelet-rich plasma, SFLLRN dense granule ATP release, luminescence | inhibition, %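 (compounds screened at 7.5 µM in platelet-rich plasma)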 | 300,000 compounds, 0.22% hits;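 active = mean replicate score, as percent of positive control, at or above 50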
SENP8 conf: SENP8 (human) inhibition, single concentration confirmation. shares compounds with SENP8 block-1. AID 624319. purified SENP8, Nedd8-AMC/pro-Nedd8 cleavage fluorescence, 30 min. 1,400 compounds, 15% hits. inhibition, % at 25 µM; in the data active = inhibition mostly above about 39%, no sharp cut-off; inactive = mostly below about 34%
Active calls of the source: *; . = no result given. Compounds with a hit are over-represented: about 2.6% of the library has one in this group of screens.

SMILES	SENP6 inh	SENP8 block-1	SENP7 block	SENP8 block-2	SENP1 FRET inh	Platelet DG rel	SENP8 conf
CCN1c2cccc3cccc(c23)S1(=O)=O	-10	-301	-5	-5	1	3	.
O=C(NC1C(=O)NNC1c1ccccc1)c1ccccc1 (centres undefined)	14	55*	-5	-5	4	-17	17
Cc1ccc(CN2CC(C(=O)O)CC2=O)cc1 (centres undefined)	-3	40*	4	0	4	0	21
Nc1c2c(=O)[nH]c(O)cc2nn1-c1ccccc1	.	-111	.	.	-5	.	.
Cc1ccc2nc(-c3ccccc3)cc(C(=O)N3CCN(S(=O)(=O)c4c(C)noc4C)CC3)c2c1	-25	-130	-8	-19	-2	.	.
Cc1c(Cl)c(C(=O)NNC(=S)NCc2ccco2)nn1C	-12	40*	-7	-10	3	-2	14
COc1ccccc1CNc1ncccc1[N+](=O)[O-]	-2	21	1	-14	-8	-5	.
COc1ccc(N2C(=NC(=O)CC3CCCCC3)SC3CS(=O)(=O)CC32)cc1 (centres undefined)	14	7	4	1	1	-6	.
CN(Cc1c(C(=O)N/N=C/c2c(F)cccc2Cl)nnn1-c1nonc1N)C1CCCCC1	.	12	.	.	1	.	.
CN(C)c1ccc(NC(=O)c2ccc(Cn3cc([N+](=O)[O-])cn3)cc2)cc1	-10	44*	2	7	6	11	39
O=C(CCCCCN1C(=O)c2ccccc2C1=O)Nc1ccc(S(=O)(=O)N2CCCCC2)cc1	6	12	-7	-3	-2	-1	.
O=C(O)/C=C/C(=O)Nc1ccc(O)cc1	-10	81*	-4	-4	20	0	31
O=C(NCc1ccc2c(c1)OCO2)c1ccccc1	-2	2	-7	-14	-2	2	.
O=c1nc(N2CCCC2)nc(N2CCCC2)[nH]1	18	20	-1	-5	-2	6	.
CSc1nncc(/C(C)=N\Nc2ccccc2C)n1	-3	54*	11	4	-1	-50	15
Fc1ccc(NC(=S)Nc2ccccc2Cl)cc1	8	-194	10	-4	2	-3	.
Cc1ccc(Cn2nc(-c3ccccc3)nc2-c2ccccc2)cc1	74*	44*	68*	59*	2	-8	3
COCCNC(=S)NN=C1CCCCC1	-5	46*	7	7	2	2	14
NS(=O)(=O)c1ccc(-c2ccc(/C=C3\SC(=S)N(C4CCS(=O)(=O)C4)C3=O)o2)cc1 (centres undefined)	9	21	0	-3	-35	-3	.
O=C(O)/C=C/C(=O)Nc1cccc2cccnc12	6	10	1	-5	0	12	.
Nc1cc(N)cc(C(=O)c2ccccc2)c1	.	43*	.	.	1	.	77*
O=C(CNc1ccc2c(c1)OCO2)N/N=C\c1cn(Cc2ccccc2)c2ccccc12	-5	44*	12	0	8	-5	3
CC(C)c1[nH]nc2c1C(C(C)C)C(C#N)=C(N)O2 (centres undefined)	-31	40*	-9	0	0	-9	13
O=C(Cn1cnc2ccccc2c1=O)Nc1nnc(SCc2ccccc2)s1	17	42*	3	7	0	-1	12
COc1ccc(C(=O)N2C=Cc3ccccc3C2C#N)cc1 (centres undefined)	.	50*	.	.	-8	.	74*
SMILES	SENP6 inh	SENP8 block-1	SENP7 block	SENP8 block-2	SENP1 FRET inh	Platelet DG rel	SENP8 conf
COc1nc(-c2ccccc2)ccc1-c1noc(-c2cccs2)n1	-50	-170	-4	-30	-34	-3	.
CC1=NN(c2ccccc2)C(=O)C1C(=S)SC1CC(=O)NC1=O (centres undefined)	.	45*	.	.	5	.	17
CC(=O)Nc1ccc(S(=O)(=O)N[C@@H](C)C(=O)OCc2cc([N+](=O)[O-])cc3c2OCOC3)cc1	12	45*	3	4	3	4	-1
O=C(O)C1=NN(c2cc(Cl)c(S(=O)(=O)O)cc2Cl)C(=O)C1	.	3	.	.	9	.	.
NS(=O)(=O)c1cc(C(=O)OCC(=O)N2CCc3ccccc3C2)ccc1Cl	-16	0	-9	-14	1	.	.
CCNc1nc(NCC)nc(OCC(=O)O)n1	-15	46*	3	1	0	2	21
COc1cc(-c2oc3cc(O)cc(O)c3c(=O)c2O[C@@H]2O[C@H](COC3O[C@@H](C)[C@H](O)[C@@H](O)[C@H]3O)[C@@H](O)[C@H](O)[C@H]2O)ccc1O (some centres undefined)	-17	11	-17	-10	8	.	.
Cc1ccc(Nc2nc(-c3c(C)n(C)n(-c4ccccc4)c3=O)c(C)s2)cc1	1	-7	7	-1	-1	1	.
COc1ccccc1/C=N\Nc1ccccc1[N+](=O)[O-]	94*	50*	99*	90*	1	10	6
O=Cc1nccc2ccccc12	.	-9	.	.	-4	.	.
CN(C(=S)Nc1cccnc1)c1ccc(O)cc1	.	40*	.	.	1	-6	12
Cn1c(=O)n(Cc2ccccc2)c(=O)c2c1nc1n2CCCN1C1CCCCC1	-14	45*	-4	2	2	3	10
CC(=O)OCCCNc1cc(Sc2nc3ccccc3s2)c2nonc2c1[N+](=O)[O-]	84*	60*	81*	92*	-14	-1	35
CC1=NN(c2ccccc2)C(=O)C1C(=O)c1cc([N+](=O)[O-])cc([N+](=O)[O-])c1 (centres undefined)	17	51*	-10	-6	2	11	-5
CC1=C(C(=O)N(C(C)C)C(C)C)CC(CC(=O)NCc2cccs2)C(=O)N1Cc1ccccc1 (centres undefined)	.	14	.	.	2	.	.
COc1ccc(N2CCN(c3n[nH]c(N)n3)CC2)cc1	15	13	-4	3	2	-3	.
CCOC(=O)c1ccc(OCc2nc(-c3cccs3)no2)cc1	35	17	4	19	1	-1	.
CCOc1nc2cnccc2n(CC(=O)Nc2cccc(C)c2C)c1=O	-8	11	3	8	-1	5	.
COc1ccccc1N1C(=O)C2C(c3ccc(F)cc3)NN(C(=O)c3ccc(C)cc3)C2C1=O (centres undefined)	-13	44*	6	-1	3	14	21
